Assay results as given in ChEMBL document CHEMBL1131640, “L-carnitine esters as "soft", broad-spectrum antimicrobial amphiphiles” (J Med Chem, 1998).

Experiments:
Format in all cases: functional
[1] = test system: Escherichia coli; assay: Minimal inhibitory concentration against Escherichia coli
Summary of the method: (§1)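 Microtiter broth dilution MIC assay. Strains: S. aureus, S. faecalis, E. coli, P. vulgaris and C. albicans were wild-type clinical isolates; S. cerevisiae ATCC 7752, A. fumigatus ATCC 28212, A. niger ATCC 16404 and M. mucedo ATCC 7941.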

[2] = test system: Staphylococcus aureus; assay: Minimal inhibitory concentration against Staphylococcus aureus; summary of the method: as §1
[3] = test system: Enterococcus faecalis; assay: Minimal inhibitory concentration against Streptococcus faecalis; summary of the method: as §1
[4] = test system: Proteus vulgaris; assay: Minimal inhibitory concentration against Proteus vulgaris; summary of the method: as §1
[5] = test system: Candida albicans; assay: Minimal inhibitory concentration against Candida albicans; summary of the method: as §1
[6] = test system: Aspergillus niger; assay: Minimal inhibitory concentration against Aspergillus niger; summary of the method: as §1
[7] = test system: Mucor mucedo; assay: Minimal inhibitory concentration against Mucor mucedo; summary of the method: as §1
[8] = test system: Saccharomyces cerevisiae; assay: Minimal inhibitory concentration against Saccharomyces cerevisiae; summary of the method: as §1
[9] = test system: Aspergillus fumigatus; assay: Minimal inhibitory concentration against Aspergillus fumigatus; summary of the method: as §1

SMILES	MIC [1] [µg/mL]	MIC [2] [µg/mL]	MIC [3] [µg/mL]	MIC [4] [µg/mL]	MIC [5] [µg/mL]	MIC [6] [µg/mL]	MIC [7] [µg/mL]	MIC [8] [µg/mL]	MIC [9] [µg/mL]
CCCCCCCCCCCCCCCCOC(=O)C[C@H](C[N+](C)(C)C)OC(=O)CC(C)C.[Cl-]	> 100	6.25	3.12	> 100				3.12	
CCCCCCCCCCCCCOC(=O)C[C@H](C[N+](C)(C)C)OC(=O)CCCCCCCCCC.[Cl-]	> 100	50	25	> 100	25	100	50	25	> 100
CCCCCCCCCCCOC(=O)C[C@H](C[N+](C)(C)C)OC(=O)CCCCCCCCCC.[Cl-]	> 100	> 100	3.12	> 100				> 100	
CCCCCCCCCCCCCOC(=O)C[C@H](C[N+](C)(C)C)OC(=O)CCCCCC.[Cl-]	> 100	6.25	3.12	> 100					
CC(C)CC(=O)O[C@H](CC(=O)OCCCCCCC(F)(F)C(F)(F)C(F)(F)C(F)(F)F)C[N+](C)(C)C.[Cl-]	> 100	12.5	6.25	100	12.5	50	50	25	100
CCCCCCCCCCCC(=O)O[C@H](CC(=O)OCCC(F)(F)C(F)(F)C(F)(F)C(F)(F)C(F)(F)C(F)(F)F)C[N+](C)(C)C.[Cl-]	> 100	> 100	> 100	> 100	> 100	> 100	> 100	> 100	> 100
CCCCCCCOC(=O)C[C@H](C[N+](C)(C)C)OC(=O)CCOc1ccccc1.[Cl-]	> 100	> 100	> 100	> 100	> 100	> 100	> 100	> 100	> 100
CCCCCCCCCCCCCOC(=O)C[C@H](C[N+](C)(C)C)OC(=O)C(C)CCCC.[Cl-] (some centres undefined)	> 100	6.25	6.25	> 100					
CCCCCCCCOC(=O)C[C@H](C[N+](C)(C)C)OC(=O)CC(C)C.[Cl-]	> 100	50	50	> 100	> 100	> 100	> 100	> 100	> 100
CCCCCCCCCCCOC(=O)C[C@@H](O)C[N+](C)(C)C.[Cl-]	> 100	12.5	25	> 100	> 100	> 100	> 100	> 100	> 100
CCCCCCCCCCCCCCCCOC(=O)C[C@@H](O)C[N+](C)(C)C.[Cl-]	> 100	6.25	3.12	> 100	6.25	3.12	6.25	> 100	6.25
CCCCCCCCCCCCCOC(=O)C[C@H](C[N+](C)(C)C)OC(=O)CCCCCCCC.[Cl-]	> 100	12.5	6.25	> 100	12.5	25	50	12.5	100
CCCCCCCCCCCCOC(=O)C[C@H](C[N+](C)(C)C)OC(=O)CCCCCC.[Cl-]	> 100	3.12	1.56	> 100	3.12	6.25	12.5	3.12	3.12
CCCCCCCCCCC(=O)O[C@H](CC(=O)OCCC(F)(F)C(F)(F)C(F)(F)C(F)(F)C(F)(F)C(F)(F)C(F)(F)C(F)(F)F)C[N+](C)(C)C.[Cl-]	> 100	> 100	> 100	> 100	> 100	> 100	> 100	> 100	> 100

The next lines start with the values.

MIC [1] [µg/mL]	MIC [2] [µg/mL]	MIC [3] [µg/mL]	MIC [4] [µg/mL]	MIC [5] [µg/mL]	MIC [6] [µg/mL]	MIC [7] [µg/mL]	MIC [8] [µg/mL]	MIC [9] [µg/mL]	SMILES
> 100	6.25	6.25	> 100						CCCCCCCCCCCCCOC(=O)C[C@H](C[N+](C)(C)C)OC(=O)CCCCCCC.[Cl-]
100	12.5	3.12	> 100	25	50	100	12.5	> 100	CCCCCC(CCCCC)OC(=O)C[C@H](C[N+](C)(C)C)OC(=O)CC(C)C.[Cl-]
> 100	> 100	25	> 100	> 100	> 100	> 100	> 100	> 100	CCCCCCCCCCCCCCCCCC(=O)O[C@H](CC(=O)O)C[N+](C)(C)C.[Cl-]
> 100	12.5		> 100	12.5	12.5	50	12.5	25	CCCCCCCCCCC(=O)O[C@H](CC(=O)OCCCCCCC(F)(F)C(F)(F)C(F)(F)C(F)(F)F)C[N+](C)(C)C.[Cl-]
25	3.12	3.12	> 100				> 100		CCCCCCCCCCCOC(=O)C[C@H](C[N+](C)(C)C)OC(=O)CCCCCCC.[Cl-]
100	3.12	3.12	> 100				1.56		CCCCCCCCCCCCOC(=O)C[C@H](C[N+](C)(C)C)OC(=O)CC(C)C.[Cl-]
25	6.25	3.12	100						CCCCCCCCCCCCOC(=O)C[C@H](C[N+](C)(C)C)OC(=O)C(C)C.[Cl-]
50	3.12	3.12	100	3.12	6.25	25	> 100	6.25	CCCCCCCOC(=O)C[C@H](C[N+](C)(C)C)OC(=O)CCCCCCCCCBr.[Cl-]
50	6.25	3.12	100	3.12	12.5	25	3.12	12.5	CCCCCCCCCCCC(=O)O[C@H](CC(=O)OCCOc1ccccc1)C[N+](C)(C)C.[Cl-]
100	3.12	1.56	100						CCCCCCCCCCCCCOC(=O)C[C@H](C[N+](C)(C)C)OC(=O)CC(C)C.[Cl-]
25	6.25	3.12	50	3.12	25	50	12.5	25	CCCCCCCCCCC(=O)O[C@H](CC(=O)OCCOc1ccccc1)C[N+](C)(C)C.[Cl-]
25	6.25	3.12	50						CCCCCCCCCCCOC(=O)C[C@H](C[N+](C)(C)C)OC(=O)CC(C)C.[Cl-]
25	12.5	3.12	50	6.25	6.25	12.5	6.25	12.5	C=CCCCCCCCCCOC(=O)C[C@H](C[N+](C)(C)C)OC(=O)CC(C)C.[Cl-]
25	3.12	3.12	50	3.12	25	50	3.12	25	CCCCCCCCCCOC(=O)C[C@H](C[N+](C)(C)C)OC(=O)CCCCCC.[Cl-]
50	6.25	3.12	100	3.12	12.5	25	3.12	12.5	CCCCCCCCCCCOC(=O)C[C@H](C[N+](C)(C)C)OC(=O)CCCBr.[Cl-]
50	12.5	6.25	> 100	3.12	25	100	3.12	50	CCCCCCCCCCOC(=O)C[C@H](C[N+](C)(C)C)OC(=O)CC(C)C.[Cl-]
25	3.12	1.56	> 100						CCCCCCCCCCCOC(=O)C[C@H](C[N+](C)(C)C)OC(=O)CCC(C)C.[Cl-]
25	3.12	1.56	100	3.12	3.12	6.25	3.12	3.12	CCCCCCCCCCCOC(=O)C[C@H](C[N+](C)(C)C)OC(=O)CCCCCC.[Cl-]
100	12.5	6.25	100	6.25	50	50	> 100	25	CC(C)CC(=O)O[C@H](CC(=O)OCCCCCCCCCCCBr)C[N+](C)(C)C.[Cl-]
25	3.12	3.12	50	3.12	6.25	25	3.12	12.5	CCCCCCCCOC(=O)C[C@H](C[N+](C)(C)C)OC(=O)CCCCCCCC.[Cl-]
